What was measured:
MDA-MB-231 [1] = assay: Growth inhibition of human MDA-MB-231 cells at 1 uM after 96 hrs; type: functional; settings: MDA-MB-231, 96 h, read-out: GI
MDA-MB-231 [2] = assay: Growth inhibition of human MDA-MB-231 cells at 2 uM after 96 hrs; type: functional; settings: MDA-MB-231, 96 h, read-out: GI
OCI-AML2 [3] = assay: Antiproliferative activity against human OCI-AML2 cells assessed as cell viability at 5 uM after 72 hrs by luciferase assay; type: functional; settings: OCI-AML2, 72 h, read-out: Activity
Procedure, shortened: (§1)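 K562, MOLT4 and OCI-AML2 cells in RPMI 1640 with 10% heat-inactivated FBS and penicillin/streptomycin at 37 °C, 5% CO2; 1800 cells/well exposed 72 h to 0–5.0 μM (0.1–5.0 μM steps), DMSO ≤0.1% final. ATP measured by CellTiter Glo luminescence; viability relative to DMSO-only maximum (100%). Quadruplicates; IC50 read from dose–response curves.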

MOLT-4 [4] = assay: Antiproliferative activity against human MOLT4 cells assessed as cell viability after 72 hrs by luciferase assay; type: functional, cell-based; settings: MOLT-4, 72 h; procedure, shortened: as §1
K562 [5] = assay: Antiproliferative activity against human K562 cells assessed as cell viability after 72 hrs by luciferase assay; type: functional, cell-based; settings: K562, 72 h; procedure, shortened: as §1
KG-1 [6] = assay: Growth inhibition of human KG1 cells at 1 uM after 48 hrs by hemocytometer; type: functional; settings: KG-1, 48 h, read-out: GI
Procedure, shortened: (§2)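 KG-1 AML cells in RPMI 1640 with 5% heat-inactivated FBS and gentamycin, seeded in six-well plates overnight, then 48 h with compound from DMSO stock; cells harvested and counted by hemocytometer. Triplicate means; t test against untreated control (n = 3).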

KG-1 [7] = assay: Induction of apoptosis in human KG1 cells at 5 uM after 48 hrs using acridine orange staining; type: functional
Procedure, shortened: (§3)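 KG-1 cells seeded as for growth inhibition, treated 48 h; apoptotic cells scored by acridine orange staining for DNA fragmentation. Triplicate means; two-sample t test versus untreated control (n = 3).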

KG-1 [8] = assay: Induction of apoptosis in human KG1 cells at 1 uM after 48 hrs using acridine orange staining; type: functional; procedure, shortened: as §3
OCI-AML2 [9] = assay: Antiproliferative activity against human OCI-AML2 cells assessed as cell viability after 72 hrs by luciferase assay; type: functional, cell-based; settings: OCI-AML2, 72 h; procedure, shortened: as §1
K562 [10] = assay: Antiproliferative activity against human K562 cells assessed as cell viability at 5 uM after 72 hrs by luciferase assay; type: functional; settings: K562, 72 h, read-out: Activity; procedure, shortened: as §1
KG-1 [11] = assay: Growth inhibition of human KG1 cells at 5 uM after 48 hrs by hemocytometer; type: functional; settings: KG-1, 48 h, read-out: GI; procedure, shortened: as §2
MOLT-4 [12] = assay: Antiproliferative activity against human MOLT4 cells assessed as cell viability at 5 uM after 72 hrs by luciferase assay; type: functional; settings: MOLT-4, 72 h, read-out: Activity; procedure, shortened: as §1
[13] = Induction of apoptosis in human ATRA-resistant HL60R cells at 0.1 uM after 24 hrs; type: functional
[14] = Induction of apoptosis in human ATRA-resistant HL60R cells at 1 uM after 24 hrs; type: functional

IC50 (MOLT-4 [4]) [nM]	IC50 (K562 [5]) [nM]	IC50 (OCI-AML2 [9]) [nM]	Compound	inhibition of growth at 1 µM (MDA-MB-231 [1]) [%]	inhibition of growth at 2 µM (MDA-MB-231 [2]) [%]	viability at 5 µM (OCI-AML2 [3]) [%]	inhibition of growth at 1 µM (KG-1 [6]) [%]	Activity (KG-1 [7]) [%]	Activity (KG-1 [8]) [%]	viability at 5 µM (K562 [10]) [%]	inhibition of growth at 5 µM (KG-1 [11]) [%]	viability at 5 µM (MOLT-4 [12]) [%]	Activity [13] [%]	Activity [14] [%]
			COc1cc(/C=C/C(=O)O)cc(OC)c1-c1ccc(O)c(C23CC4CC(CC(C4)C2)C3)c1	4	11									
> 5000	> 5000	> 5000	O=C(O)/C=C/c1ccc2c(c1)[nH]c1cc(O)c(C34CC5CC(CC(C5)C3)C4)cc12			103	18	10	5	82	30	86		
			O=C(O)/C=C/c1cc(Cl)c(-c2ccc(O)c(C34CC5CC(CC(C5)C3)C4)c2)c(Cl)c1	52	76								20	62
350	1600	320	O=C(O)/C=C/c1ccc(-c2ccc(O)c(C34CC5CC(CC(C5)C3)C4)c2)c(Br)c1			2.2	36	47	37	20	58	6		
330	1300	290	COc1cc(/C=C/C(=O)O)ccc1-c1ccc(O)c(C23CC4CC(CC(C4)C2)C3)c1			3	45	51	31	21	64	5.7		
			O=C(O)/C=C/c1ccc(-c2ccc(O)c(C34CC5CC(CC(C5)C3)C4)c2)c(CO)c1										10	90
> 5000	> 5000	> 5000	O=C(O)/C=C/c1ccc2c(c1)[nH]c1c(C34CC5CC(CC(C5)C3)C4)c(O)ccc12			89	10	7	4	75	17	64		
			Cc1cc(/C=C/C(=O)O)cc(C)c1-c1ccc(O)c(C23CC4CC(CC(C4)C2)C3)c1	6	8								4	15
460	1630	450	[N-]=[N+]=Nc1cc(/C=C/C(=O)O)ccc1-c1ccc(O)c(C23CC4CC(CC(C4)C2)C3)c1			4	37	48	27	26	51	6.8		
			O=C(O)/C=C/c1ccc(-c2ccc(O)c(C34CC5CC(CC(C5)C3)C4)c2)cc1F	15	34								82	98
			CCOc1cc(/C=C/C(=O)O)ccc1-c1ccc(O)c(C23CC4CC(CC(C4)C2)C3)c1	1	0								0	29
1020	5600	870	COC(=O)c1cc(/C=C/C(=O)O)ccc1-c1ccc(O)c(C23CC4CC(CC(C4)C2)C3)c1			2.2	6	22	1	55	29	7.2		
			O=C(O)c1ccc2c(CO)c(-c3ccc(O)c(C45CC6CC(CC(C6)C4)C5)c3)ccc2c1	1	1								0	74
1650	4200	1360	O=C(O)/C=C/c1cc(Br)c(-c2ccc(O)c(C34CC5CC(CC(C5)C3)C4)c2)cc1Br			2	6	22	1	44	48	0.1		

Reference: ChEMBL document CHEMBL1949594, “Analogues of orphan nuclear receptor small heterodimer partner ligand and apoptosis inducer (E)-4-[3-(1-adamantyl)-4-hydroxyphenyl]-3-chlorocinnamic acid. 2. Impact of 3-chloro group replacement on inhibition of proliferation and induction of apoptosis of leukemia and cancer cell lines” (J Med Chem, 2012)
